# Measured values taken from article PMC8092417 (Anti-cancer drugs, 2020).
# What was measured:
# BT549 cells = assay: Transwell migration assay; format: cell-based, human; conditions: BT549, pretreated 1 μM 72 hours, 24 hours migration
# Procedure, shortened: (§1)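 Cells were pretreated 72 h with test compound (1 μM) or DMSO, and viable cells were then seeded into transwell chambers for 24 h. Non-migrated cells were removed. Migrated cells were fixed, crystal violet-stained, imaged by brightfield and counted. Counts were normalized to DMSO per cell line; triplicate experiments.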
# BT-549 cells = assay: Crystal violet staining, cells remaining / viability dose-response; format: cell-based, human
# Procedure, shortened: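 Cells were plated at 5,000/well in 5% charcoal-stripped DMEM for 48 h, then exposed to test compound or DMSO vehicle for 72 h at 37 °C, 5% CO2. They were fixed with glutaraldehyde for 20 min and stained for 20 min with 0.1% crystal violet in 90% methanol. After overnight drying, cells were lysed in 33% acetic acid and read at 620 nm. Signal was normalized to DMSO and plotted as dose-response.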
# TU-BcX-4IC cells [1] = assay: qRT-PCR of epithelial and mesenchymal genes; format: cell-based, human; conditions: 1 μM, 72 hours
# Procedure, shortened: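 Cells were treated 72 h with test compound (1 μM) or DMSO. Total RNA was column-isolated and checked for quantity and quality by absorbance (260, 280 nm). Then 2 μg total RNA was reverse-transcribed and gene expression measured by qRT-PCR.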
# [2] = system: HLA+CD44+CD24- cancer stem cells of TU-BcX-4IC-implanted mice; assay: Flow cytometry for circulating cancer stem cells in peripheral blood; format: in vivo, SCID/Beige mice; conditions: 25 mg/kg bid, vs DMSO vehicle
# Procedure, shortened: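 Female SCID/Beige mice (n=5/group) carried TU-BcX-4IC tumor implants (3 × 3 mm) in the mammary fat pads and received i.p. test compound or DMSO vehicle twice daily for 15 days. Intracardiac blood was stored in EDTA […], RBC-lysed ([…] NH4Cl, pH 7.2–7.4), Fc-blocked, and stained with anti-human CD24, EpCAM and CD44. At least 5000 events were analyzed; n=4 mice/group; mean ± SEM.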
# TU-BcX-4IC M2 spheres = assay: In vivo inoculation of pre-treated spheres, tumorigenesis and metastasis; parameters: species or system SCID/Beige mice; conditions: 100,000 cells per injection
# Procedure, shortened: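 TU-BcX-4IC M2 spheres were pre-exposed to test compound (1 μM) or DMSO for 72 h under low attachment. Spheres were dissociated to single cells with TrypLE, and only trypan blue-excluding viable cells were used. 100,000 cells/injection went bilaterally into the mammary fat pad of SCID/Beige mice (5/group). Tumours were measured biweekly by caliper, then resected. Mice were killed 20 days later, and lungs and livers were formalin-fixed, paraffin-embedded and H&E-stained for metastases.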
# TU-BcX-4IC cells [3] = assay: Phalloidin immunofluorescence with morphometric quantification; format: cell-based, human; conditions: 1 μM, 72 hours
# TU-BcX-4IC explants = assay: Western blot of treated PDX tumor explants; format: cell-based, human; conditions: 24 hours
# TU-BcX-4IC tumors = assay: qRT-PCR of ex vivo treated PDX tumor pieces; format: cell-based, human; conditions: TU-BcX-4IC tumor pieces, 1 μM, 72 hours
# NEK2 = target: T1, NEK2 (Homo sapiens, UniProt P51955); assay: Kinase inhibition assay; format: biochemical; conditions: 1 μM
# T1 sequence (P51955 1-445): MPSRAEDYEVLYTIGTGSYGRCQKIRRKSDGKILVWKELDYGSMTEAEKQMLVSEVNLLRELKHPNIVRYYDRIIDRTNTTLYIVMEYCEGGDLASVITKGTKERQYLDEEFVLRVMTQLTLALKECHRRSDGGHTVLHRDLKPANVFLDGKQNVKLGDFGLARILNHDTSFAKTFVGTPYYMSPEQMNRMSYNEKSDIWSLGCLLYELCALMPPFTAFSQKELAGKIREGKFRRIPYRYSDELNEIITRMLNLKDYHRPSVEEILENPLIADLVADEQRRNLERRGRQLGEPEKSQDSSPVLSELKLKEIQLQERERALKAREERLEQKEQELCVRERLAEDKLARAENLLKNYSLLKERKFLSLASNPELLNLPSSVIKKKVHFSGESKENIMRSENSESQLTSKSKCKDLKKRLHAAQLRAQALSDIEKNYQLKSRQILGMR
# MDA-MB-231 M2 spheres = assay: Mammosphere formation and area quantification; format: cell-based, human; conditions: MDA-MB-231, 7 days treatment
# Procedure, shortened: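 MDA-MB-231 cells were seeded at 1,000/well in low-attachment wells in serum-free F12/DMEM plus B-27 and allowed 24 h to form spheres. Spheres were then treated with test compound or DMSO for one week, re-dosed every three days. Imaging was at 40X or 100X. Sphere length and width were measured, area was calculated, and values were compared with DMSO controls.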
# LOK = LOK (Homo sapiens, UniProt O94804); assay: Kinase inhibition assay; format: biochemical; conditions: 1 μM
# PLK1 = PLK1 (Homo sapiens, UniProt P53350); assay: Kinase inhibition assay; format: biochemical; conditions: 1 μM
# TU-BcX-4IC PDX model = assay: In vivo treatment of TU-BcX-4IC implants, tumor growth and metastasis; parameters: species or system SCID/Beige mice; conditions: 25 mg/kg bid intraperitoneally, 15 days, vs DMSO vehicle
# Procedure, shortened: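 Female SCID/Beige mice (5/group) received bilateral mammary fat pad implants of TU-BcX-4IC tumour pieces (3 × 3 mm). Twice-daily intraperitoneal dosing with test compound or DMSO vehicle began 24 h after implantation. At sacrifice, lungs and livers were formalin-fixed, paraffin-embedded, sectioned and H&E-stained. Lesion area and number per section were quantified.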
# TU-BcX-4IC cells [4] = assay: Transwell migration assay; format: cell-based, human; conditions: pretreated 1 μM 72 hours, 24 hours migration
# Procedure, shortened: as §1
# MDA-MB-231 cells = assay: Ki-67 immunofluorescence staining for proliferation; format: cell-based, human; conditions: MDA-MB-231, 1 μM, 72 hours
# RET = RET (Homo sapiens, UniProt P07949); assay: Kinase inhibition assay; format: biochemical; conditions: 1 μM
# [5] = TU-BcX-4IC M2 spheres pre-treated 1 μM 72 hours
# Chain of LOK (O94804 whole entry): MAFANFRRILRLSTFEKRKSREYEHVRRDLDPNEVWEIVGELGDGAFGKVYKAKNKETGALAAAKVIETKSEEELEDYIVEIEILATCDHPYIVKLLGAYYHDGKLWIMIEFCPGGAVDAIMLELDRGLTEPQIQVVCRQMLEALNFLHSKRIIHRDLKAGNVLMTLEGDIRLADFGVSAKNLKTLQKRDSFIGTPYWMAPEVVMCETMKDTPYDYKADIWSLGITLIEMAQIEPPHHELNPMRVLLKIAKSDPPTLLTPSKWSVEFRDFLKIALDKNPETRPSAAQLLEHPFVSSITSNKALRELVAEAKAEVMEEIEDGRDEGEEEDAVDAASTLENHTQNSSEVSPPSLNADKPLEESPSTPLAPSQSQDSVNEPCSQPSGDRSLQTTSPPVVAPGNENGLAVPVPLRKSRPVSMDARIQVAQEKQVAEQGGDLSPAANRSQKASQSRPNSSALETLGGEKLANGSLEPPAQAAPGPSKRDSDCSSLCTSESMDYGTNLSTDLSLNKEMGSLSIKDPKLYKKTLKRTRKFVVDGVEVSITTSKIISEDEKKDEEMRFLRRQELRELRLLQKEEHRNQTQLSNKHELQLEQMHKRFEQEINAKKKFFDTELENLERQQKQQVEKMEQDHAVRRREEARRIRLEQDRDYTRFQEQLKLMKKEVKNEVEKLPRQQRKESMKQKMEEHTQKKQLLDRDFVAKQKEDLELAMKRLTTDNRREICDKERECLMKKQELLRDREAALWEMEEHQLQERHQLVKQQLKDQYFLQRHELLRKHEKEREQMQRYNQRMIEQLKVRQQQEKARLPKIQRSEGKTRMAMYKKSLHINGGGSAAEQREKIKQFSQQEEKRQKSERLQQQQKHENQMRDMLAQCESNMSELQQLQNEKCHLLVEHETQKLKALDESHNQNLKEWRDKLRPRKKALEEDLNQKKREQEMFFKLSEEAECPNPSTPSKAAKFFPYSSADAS
# Chain of RET (P07949 29-1114): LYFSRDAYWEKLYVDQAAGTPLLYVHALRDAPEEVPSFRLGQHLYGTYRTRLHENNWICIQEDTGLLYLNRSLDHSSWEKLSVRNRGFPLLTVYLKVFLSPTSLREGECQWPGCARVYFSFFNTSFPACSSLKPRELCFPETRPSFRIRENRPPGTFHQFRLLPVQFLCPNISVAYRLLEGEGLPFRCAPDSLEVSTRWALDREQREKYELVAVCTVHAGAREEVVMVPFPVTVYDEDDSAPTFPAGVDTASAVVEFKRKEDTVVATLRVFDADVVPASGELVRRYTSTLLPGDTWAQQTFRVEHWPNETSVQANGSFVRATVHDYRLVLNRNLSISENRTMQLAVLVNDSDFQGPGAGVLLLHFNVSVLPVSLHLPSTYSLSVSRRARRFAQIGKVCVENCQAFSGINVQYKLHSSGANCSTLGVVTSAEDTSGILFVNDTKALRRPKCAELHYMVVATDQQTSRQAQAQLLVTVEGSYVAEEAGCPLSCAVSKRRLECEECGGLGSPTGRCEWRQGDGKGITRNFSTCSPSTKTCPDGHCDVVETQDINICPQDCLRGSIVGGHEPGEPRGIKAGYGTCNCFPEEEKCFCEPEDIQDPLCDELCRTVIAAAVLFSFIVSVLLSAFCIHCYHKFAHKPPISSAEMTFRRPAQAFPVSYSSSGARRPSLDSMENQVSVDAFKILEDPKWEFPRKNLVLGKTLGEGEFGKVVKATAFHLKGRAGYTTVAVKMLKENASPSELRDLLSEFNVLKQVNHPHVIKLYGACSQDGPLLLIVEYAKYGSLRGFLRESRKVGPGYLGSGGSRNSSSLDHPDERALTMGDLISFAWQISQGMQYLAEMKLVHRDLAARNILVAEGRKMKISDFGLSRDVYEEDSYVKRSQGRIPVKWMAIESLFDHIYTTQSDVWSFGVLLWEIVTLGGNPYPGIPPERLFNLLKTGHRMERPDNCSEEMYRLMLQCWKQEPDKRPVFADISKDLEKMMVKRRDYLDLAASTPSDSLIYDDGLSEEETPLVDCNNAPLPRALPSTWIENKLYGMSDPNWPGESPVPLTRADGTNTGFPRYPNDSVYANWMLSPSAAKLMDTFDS
# Chain of PLK1 (P53350 whole entry): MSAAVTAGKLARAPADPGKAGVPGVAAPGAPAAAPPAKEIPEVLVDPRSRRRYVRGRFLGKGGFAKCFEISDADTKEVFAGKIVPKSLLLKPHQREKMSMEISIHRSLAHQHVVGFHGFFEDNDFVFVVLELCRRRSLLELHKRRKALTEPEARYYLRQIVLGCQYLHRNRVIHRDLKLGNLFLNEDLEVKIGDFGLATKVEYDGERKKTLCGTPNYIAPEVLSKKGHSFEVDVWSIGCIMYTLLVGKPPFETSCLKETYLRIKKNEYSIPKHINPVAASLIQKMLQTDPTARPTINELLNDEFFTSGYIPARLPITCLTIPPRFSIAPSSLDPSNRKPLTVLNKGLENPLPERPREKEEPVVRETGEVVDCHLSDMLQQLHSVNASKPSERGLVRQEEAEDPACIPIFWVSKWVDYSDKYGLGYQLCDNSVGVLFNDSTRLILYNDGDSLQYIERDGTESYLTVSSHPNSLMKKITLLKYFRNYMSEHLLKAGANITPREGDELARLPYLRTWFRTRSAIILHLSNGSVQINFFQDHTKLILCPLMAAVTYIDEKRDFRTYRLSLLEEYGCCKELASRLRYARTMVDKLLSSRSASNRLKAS
smiles,measurement,setting,value
C[C@@H](Oc1cc(-n2cnc3ccc(NC(=O)NC(C)(C)C)cc32)sc1C(N)=O)c1ccccc1Cl [GSK346294A],Transwell cell migration,BT549 cells,most suppressive effects on cell migration
same,Number of cells remaining compared to DMSO controls,"BT-549 cells; BT-549, 1 μM, 72 hours",decreased the number of cells remaining
same,IC50,"BT-549 cells; Homo sapiens, BT-549, 72 h, read-out: IC-50, number of cells remaining",1000 nM
same,MMP9 mRNA expression,TU-BcX-4IC cells [1],Neither GSK346294A nor GSK448459A affected MMP9 expression
same,ZEB1 mRNA expression,TU-BcX-4IC cells [1],suppressed ZEB1 expression in TU-BcX-4IC cells albeit not significantly
same,cFOS mRNA expression,TU-BcX-4IC cells [1],"suppressive effects in all three TNBC cell lines, although not significantly"
same,CSC populations in peripheral blood,[2],"suppressed the CSC populations in the peripheral blood of mice implanted with TU-BcX-4IC tumors, although not significantly"
same,Area of liver metastases,TU-BcX-4IC M2 spheres; [5],did not suppress
same,Area of lung metastasis,TU-BcX-4IC M2 spheres; [5],suppressed area of lung metastasis
same,Total number of lung lesions,TU-BcX-4IC M2 spheres; [5],significantly suppresses total number of lesions
same,Tumor formation of pre-treated spheres,TU-BcX-4IC M2 spheres; [5],significantly suppressed tumor formation
same,Number of liver metastases,TU-BcX-4IC M2 spheres; TU-BcX-4IC MS2 spheres pre-treated 1 μM 72 hours,did not suppress
same,Nuclear area fraction,TU-BcX-4IC cells [3],most significantly reduced nuclear area fraction
same,Total cell area,TU-BcX-4IC cells [3],largest overall areas
same,CDH1 protein expression,TU-BcX-4IC explants,increased CDH1 protein
same,MMP9 protein expression,TU-BcX-4IC explants,suppressed the mesenchymal-associated proteins MMP9 and ZEB1
same,ZEB1 protein expression,TU-BcX-4IC explants,suppressed the mesenchymal-associated proteins MMP9 and ZEB1
same,MMP9 mRNA levels,TU-BcX-4IC tumors,did not reduce MMP9 levels
same,Reversal of mesenchymal phenotype on a transcript level,TU-BcX-4IC tumors,did not reverse the mesenchymal phenotype
same,Binding activity to NEK2,NEK2,5%
same,Sphere area,MDA-MB-231 M2 spheres,significantly increased sphere area
same,Activity against LOK,LOK,moderate activity
same,Binding activity to LOK,LOK,36%
same,Activity against PLK1,PLK1,strong activity
same,Area of liver metastases per section,TU-BcX-4IC PDX model,minimally suppressed the area of liver metastases
same,Area of lung metastases per section,TU-BcX-4IC PDX model,did not affect the area of lung metastases
same,Growth of the primary tumor,TU-BcX-4IC PDX model,did not affect growth of the tumor
same,"Metastasis to lungs and livers, overall",TU-BcX-4IC PDX model,did not effectively suppress metastasis
same,Number of liver metastases per section,TU-BcX-4IC PDX model,minimally suppressed
same,Number of metastases per lung section,TU-BcX-4IC PDX model,minimally reduce the overall number of metastases per lung section
same,Transwell cell migration,TU-BcX-4IC cells [4],most suppressive effects on cell migration
same,Ki-67 positive cells (cell proliferation),MDA-MB-231 cells,increased the total number of cells expressing the Ki-67 marker
same,Activity against RET,RET,moderate activity
